Measurements taken from ChEMBL document CHEMBL4266041, “Hydroxybiphenylamide GroEL/ES Inhibitors Are Potent Antibacterials against Planktonic and Biofilm Forms of Staphylococcus aureus” (J Med Chem, 2018).

Tests used:
E. coli GroEL/ES [1] = target: T1, E. coli GroEL/ES (Escherichia coli, UniProt P0A6F5); assay: Inhibition of Escherichia coli GroEL expressed in Escherichia coli DH5alpha/Escherichia coli GroES expressed in Escherichia coli BL21 (DE3) assessed as reduction in GroEL/GroES-mediated denatured rhodanese refolding after 45 mins by spectrometric analysis
T1 sequence (P0A6F5 whole entry, looked up): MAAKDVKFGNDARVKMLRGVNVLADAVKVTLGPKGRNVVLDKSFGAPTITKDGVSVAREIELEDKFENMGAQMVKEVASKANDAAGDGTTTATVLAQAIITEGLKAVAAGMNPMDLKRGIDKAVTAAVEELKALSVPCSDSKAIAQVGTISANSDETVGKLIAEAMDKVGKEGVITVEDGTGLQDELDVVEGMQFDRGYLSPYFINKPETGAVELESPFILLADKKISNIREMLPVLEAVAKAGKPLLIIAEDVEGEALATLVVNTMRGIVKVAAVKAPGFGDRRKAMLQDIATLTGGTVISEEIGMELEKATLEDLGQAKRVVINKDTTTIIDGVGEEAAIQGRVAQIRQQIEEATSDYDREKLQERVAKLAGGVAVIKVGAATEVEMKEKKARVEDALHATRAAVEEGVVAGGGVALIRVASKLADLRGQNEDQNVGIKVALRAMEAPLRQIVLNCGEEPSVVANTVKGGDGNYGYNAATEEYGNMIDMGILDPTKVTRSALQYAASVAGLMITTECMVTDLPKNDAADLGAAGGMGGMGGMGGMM
Outline: (§1)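 Uses E. coli GroEL/ES with a denatured MDH or rhodanese reporter. GroEL first forms a binary complex with the denatured reporter. Refolding is started by adding ATP and GroES, then reporter enzyme activity is read. DMSO is the negative control. IC50 values from replicate curves are log-averaged after ROUT outlier screening.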

[2] = Inhibition of refolded MDH (unknown origin) preincubated with Escherichia coli GroEL/GroES for 45 mins in absence of compound followed by compound addition and measured for 20 to 35 mins by spectrometric analysis
[3] = Cytotoxicity against human THLE3 cells assessed as reduction in cell viability after 48 hrs by Alamar Blue reporter assay; details: 48 h
[4] = target: T2, Thiosulfate sulfurtransferase (Homo sapiens, UniProt Q16762); assay: Inhibition of refolded rhodanese (unknown origin) preincubated with Escherichia coli GroEL/GroES for 60 mins in absence of compound followed by compound addition by spectrometric analysis
T2 sequence (Q16762 whole entry): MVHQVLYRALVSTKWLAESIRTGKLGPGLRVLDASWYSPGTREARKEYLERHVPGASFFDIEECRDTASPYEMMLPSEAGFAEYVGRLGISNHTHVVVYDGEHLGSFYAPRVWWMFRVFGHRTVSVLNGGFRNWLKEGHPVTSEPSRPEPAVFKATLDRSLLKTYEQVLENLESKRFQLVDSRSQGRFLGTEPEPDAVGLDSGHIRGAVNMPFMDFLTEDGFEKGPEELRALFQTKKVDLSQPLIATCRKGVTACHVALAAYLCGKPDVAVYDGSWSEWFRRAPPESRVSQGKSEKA

HEK293 = assay: Cytotoxicity against HEK293 cells assessed as reduction in cell viability after 48 hrs by Alamar Blue reporter assay; details: human, hek293, 48 h
Pseudomonas aeruginosa = assay: Antibacterial activity against Pseudomonas aeruginosa ATCC 10145 after 24 hrs by bacterial proliferation assay; assay type: functional, organism-based; details: ATCC 10145, 24 h
Outline: (§2)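 Bacterial growth inhibition in liquid culture. The highest concentration tested was 100 µM. The mean was back-calculated from the average log value. Values above the top concentration were set 0.1 log unit higher.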

Enterococcus faecium = assay: Antibacterial activity against Enterococcus faecium ATCC 19434 after 24 hrs by bacterial proliferation assay; assay type: functional, organism-based; details: ATCC 19434, 24 h
HSP60/HSP10 = HSP60/HSP10 (Homo sapiens, UniProt P10809); assay: Inhibition of human N-terminal octa-His-tagged HSP60 expressed in Escherichia coli Rosetta(DE3) pLysS/human HSP10 expressed in Escherichia coli Rosetta(DE3) assessed as reduction in HSP60/HSP10-mediated denatured MDH refolding after 40 to 60 mins by spectrometric analysis
Sequence of HSP60/HSP10 (P10809 whole entry): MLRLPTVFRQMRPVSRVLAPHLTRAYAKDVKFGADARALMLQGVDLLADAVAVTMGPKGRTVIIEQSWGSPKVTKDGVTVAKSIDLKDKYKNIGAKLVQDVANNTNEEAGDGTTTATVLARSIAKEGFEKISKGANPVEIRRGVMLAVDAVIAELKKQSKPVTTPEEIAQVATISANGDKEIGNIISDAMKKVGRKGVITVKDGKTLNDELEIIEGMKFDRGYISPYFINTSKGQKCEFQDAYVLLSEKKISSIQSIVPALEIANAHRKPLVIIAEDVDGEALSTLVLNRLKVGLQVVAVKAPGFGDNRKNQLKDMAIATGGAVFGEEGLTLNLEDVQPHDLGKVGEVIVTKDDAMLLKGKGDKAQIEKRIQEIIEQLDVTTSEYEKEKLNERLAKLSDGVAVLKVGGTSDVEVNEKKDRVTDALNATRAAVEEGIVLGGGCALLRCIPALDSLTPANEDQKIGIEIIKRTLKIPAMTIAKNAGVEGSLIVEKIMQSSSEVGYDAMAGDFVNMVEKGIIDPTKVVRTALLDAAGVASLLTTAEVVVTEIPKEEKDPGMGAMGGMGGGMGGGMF
Sequence of HSP60/HSP10 (P61604 whole entry, further chain): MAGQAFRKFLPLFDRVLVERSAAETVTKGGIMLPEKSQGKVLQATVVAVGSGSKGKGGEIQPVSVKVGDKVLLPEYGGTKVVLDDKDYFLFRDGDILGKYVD
Outline: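 Human HSP60/10 refolding of denatured MDH, run the same way as the GroEL/ES-dMDH assay. A binary complex of chaperonin and denatured MDH is formed, and refolding is started with ATP and HSP10. MDH activity is the read-out. DMSO is the negative control. IC50 values from replicate curves are log-averaged after ROUT outlier screening.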

Staphylococcus aureus [5] = assay: Antibacterial activity against Staphylococcus aureus ATCC 25923 after 6 to 8 hrs by bacterial proliferation assay; assay type: functional, organism-based
Staphylococcus aureus [6] = assay: Antibacterial activity against methicillin-resistant Staphylococcus aureus ATCC BAA-44 after 6 to 8 hrs by bacterial proliferation assay; assay type: functional, organism-based; details: Staphylococcus aureus, ATCC BAA-44
Acinetobacter baumannii = assay: Antibacterial activity against Acinetobacter baumannii ATCC 19606 after 24 hrs by bacterial proliferation assay; assay type: functional, organism-based; details: ATCC 19606 = CIP 70.34 = JCM 6841, 24 h; outline: as §2
E. coli GroEL/ES [7] = target: T1, E. coli GroEL/ES; assay: Inhibition of Escherichia coli GroEL expressed in Escherichia coli DH5alpha/Escherichia coli GroES expressed in Escherichia coli BL21 (DE3) assessed as reduction in GroEL/GroES-mediated denatured MDH refolding after 20 to 40 mins by spectrometric analysis; outline: as §1
Enterobacter cloacae = assay: Antibacterial activity against Enterobacter cloacae subsp. cloacae ATCC 13047 after 24 hrs by bacterial proliferation assay; assay type: functional, organism-based; details: subsp. cloacae ATCC 13047, 24 h; outline: as §2
Klebsiella pneumoniae = assay: Antibacterial activity against Klebsiella pneumoniae ATCC 13883 after 6 to 8 hrs by bacterial proliferation assay; assay type: functional, organism-based; outline: as §2

COc1ccccc1C(=O)Nc1ccc(Sc2nc3ccccc3s2)c(Cl)c1
IC50 (E. coli GroEL/ES [1]): > 100 µM
IC50 [2]: > 63 µM
CC50 [3]: > 100 µM
IC50 [4]: > 100 µM
CC50 (HEK293): > 100 µM
EC50 (Pseudomonas aeruginosa): > 100 µM
EC50 (Enterococcus faecium): > 100 µM
IC50 (HSP60/HSP10): > 100 µM
EC50 (Staphylococcus aureus [5]): > 100 µM
EC50 (Staphylococcus aureus [6]): > 100 µM
EC50 (Acinetobacter baumannii): > 100 µM
IC50 (E. coli GroEL/ES [7]): > 100 µM
EC50 (Enterobacter cloacae): > 100 µM
EC50 (Klebsiella pneumoniae): > 100 µM

O=C(Nc1cccc(Cl)c1)c1cccc(Br)c1O
IC50 (E. coli GroEL/ES [1]): > 100 µM
IC50 [2]: > 63 µM
CC50 [3]: 16 µM
IC50 [4]: > 100 µM
CC50 (HEK293): 32 µM
EC50 (Pseudomonas aeruginosa): > 100 µM
EC50 (Enterococcus faecium): > 100 µM
IC50 (HSP60/HSP10): > 100 µM
EC50 (Staphylococcus aureus [5]): 1.3 µM
EC50 (Staphylococcus aureus [6]): 2 µM
EC50 (Acinetobacter baumannii): > 100 µM
IC50 (E. coli GroEL/ES [7]): > 100 µM
EC50 (Enterobacter cloacae): > 100 µM
EC50 (Klebsiella pneumoniae): > 100 µM

COc1ccccc1C(=O)Nc1ccccc1
IC50 (E. coli GroEL/ES [1]): > 100 µM
IC50 [2]: > 63 µM
CC50 [3]: > 100 µM
IC50 [4]: > 100 µM
CC50 (HEK293): > 100 µM
EC50 (Pseudomonas aeruginosa): > 100 µM
EC50 (Enterococcus faecium): > 100 µM
IC50 (HSP60/HSP10): > 100 µM
EC50 (Staphylococcus aureus [5]): > 100 µM
EC50 (Staphylococcus aureus [6]): > 100 µM
EC50 (Acinetobacter baumannii): > 100 µM
IC50 (E. coli GroEL/ES [7]): > 100 µM
EC50 (Enterobacter cloacae): > 100 µM
EC50 (Klebsiella pneumoniae): > 100 µM

COc1c(Br)cc(Br)cc1C(=O)Nc1cccc(Cl)c1
IC50 (E. coli GroEL/ES [1]): > 100 µM
IC50 [2]: > 63 µM
CC50 [3]: > 100 µM
IC50 [4]: > 100 µM
CC50 (HEK293): > 100 µM
EC50 (Pseudomonas aeruginosa): > 100 µM
EC50 (Enterococcus faecium): > 100 µM
IC50 (HSP60/HSP10): > 100 µM
EC50 (Staphylococcus aureus [5]): 46 µM
EC50 (Staphylococcus aureus [6]): > 100 µM
EC50 (Acinetobacter baumannii): > 100 µM
IC50 (E. coli GroEL/ES [7]): > 100 µM
EC50 (Enterobacter cloacae): > 100 µM
EC50 (Klebsiella pneumoniae): > 100 µM

COc1ccc(Br)cc1C(=O)Nc1ccc(Sc2nc3ccccc3s2)cc1
IC50 (E. coli GroEL/ES [1]): > 100 µM
IC50 [2]: > 63 µM
CC50 [3]: > 100 µM
IC50 [4]: > 100 µM
CC50 (HEK293): > 100 µM
EC50 (Pseudomonas aeruginosa): > 100 µM
EC50 (Enterococcus faecium): > 100 µM
IC50 (HSP60/HSP10): > 100 µM
EC50 (Staphylococcus aureus [5]): > 100 µM
EC50 (Staphylococcus aureus [6]): > 100 µM
EC50 (Acinetobacter baumannii): > 100 µM
IC50 (E. coli GroEL/ES [7]): > 100 µM
EC50 (Enterobacter cloacae): > 100 µM
EC50 (Klebsiella pneumoniae): > 100 µM

O=C(Nc1ccc(Sc2nc3ccccc3s2)cc1)c1ccccc1
IC50 (E. coli GroEL/ES [1]): > 100 µM
IC50 [2]: > 63 µM
CC50 [3]: > 100 µM
IC50 [4]: > 100 µM
CC50 (HEK293): > 100 µM
EC50 (Pseudomonas aeruginosa): > 100 µM
EC50 (Enterococcus faecium): > 100 µM
IC50 (HSP60/HSP10): > 100 µM
EC50 (Staphylococcus aureus [5]): > 100 µM
EC50 (Staphylococcus aureus [6]): > 100 µM
EC50 (Acinetobacter baumannii): > 100 µM
IC50 (E. coli GroEL/ES [7]): > 100 µM
EC50 (Enterobacter cloacae): > 100 µM
EC50 (Klebsiella pneumoniae): > 100 µM

COc1c(Br)cccc1C(=O)Nc1cccc(Cl)c1
IC50 (E. coli GroEL/ES [1]): > 100 µM
IC50 [2]: > 63 µM
CC50 [3]: > 100 µM
IC50 [4]: > 100 µM
CC50 (HEK293): > 100 µM
EC50 (Pseudomonas aeruginosa): > 100 µM
EC50 (Enterococcus faecium): > 100 µM
IC50 (HSP60/HSP10): > 100 µM
EC50 (Staphylococcus aureus [5]): > 100 µM
EC50 (Staphylococcus aureus [6]): > 100 µM
EC50 (Acinetobacter baumannii): > 100 µM
IC50 (E. coli GroEL/ES [7]): > 100 µM
EC50 (Enterobacter cloacae): > 100 µM
EC50 (Klebsiella pneumoniae): > 100 µM

CC1(C)S[C@@H]2[C@H](NC(=O)[C@H](N)c3ccccc3)C(=O)N2[C@H]1C(=O)O [AMPICILLIN]
IC50 (E. coli GroEL/ES [1]): > 100 µM
IC50 [2]: > 63 µM
CC50 [3]: > 100 µM
IC50 [4]: > 100 µM
CC50 (HEK293): > 100 µM
EC50 (Pseudomonas aeruginosa): > 100 µM
EC50 (Enterococcus faecium): 6.9 µM
IC50 (HSP60/HSP10): > 100 µM
EC50 (Staphylococcus aureus [5]): 0.19 µM
EC50 (Staphylococcus aureus [6]): > 100 µM
EC50 (Acinetobacter baumannii): > 100 µM
IC50 (E. coli GroEL/ES [7]): > 100 µM
EC50 (Enterobacter cloacae): > 100 µM
EC50 (Klebsiella pneumoniae): > 100 µM

O=C(Nc1ccccc1)c1cc(Br)ccc1O
IC50 (E. coli GroEL/ES [1]): > 100 µM
IC50 [2]: > 63 µM
CC50 [3]: 16 µM
IC50 [4]: > 100 µM
CC50 (HEK293): 35 µM
EC50 (Pseudomonas aeruginosa): > 100 µM
EC50 (Enterococcus faecium): > 100 µM
IC50 (HSP60/HSP10): > 100 µM
EC50 (Staphylococcus aureus [5]): 2.8 µM
EC50 (Staphylococcus aureus [6]): 4.1 µM
EC50 (Acinetobacter baumannii): > 100 µM
IC50 (E. coli GroEL/ES [7]): > 100 µM
EC50 (Enterobacter cloacae): > 100 µM
EC50 (Klebsiella pneumoniae): 78 µM

O=C(Nc1cccc(Cl)c1)c1ccccc1O
IC50 (E. coli GroEL/ES [1]): > 100 µM
IC50 [2]: > 63 µM
CC50 [3]: 16 µM
IC50 [4]: > 100 µM
CC50 (HEK293): 37 µM
EC50 (Pseudomonas aeruginosa): > 100 µM
EC50 (Enterococcus faecium): > 100 µM
IC50 (HSP60/HSP10): > 100 µM
EC50 (Staphylococcus aureus [5]): 3.1 µM
EC50 (Staphylococcus aureus [6]): 4.2 µM
EC50 (Acinetobacter baumannii): > 100 µM
IC50 (E. coli GroEL/ES [7]): > 100 µM
EC50 (Enterobacter cloacae): > 100 µM
EC50 (Klebsiella pneumoniae): > 100 µM

COc1c(Br)cccc1C(=O)Nc1ccc(Sc2nc3ccccc3s2)cc1
IC50 (E. coli GroEL/ES [1]): > 100 µM
IC50 [2]: > 63 µM
CC50 [3]: > 100 µM
IC50 [4]: > 100 µM
CC50 (HEK293): > 100 µM
EC50 (Pseudomonas aeruginosa): > 100 µM
EC50 (Enterococcus faecium): > 100 µM
IC50 (HSP60/HSP10): > 100 µM
EC50 (Staphylococcus aureus [5]): > 100 µM
EC50 (Staphylococcus aureus [6]): > 100 µM
EC50 (Acinetobacter baumannii): > 100 µM
IC50 (E. coli GroEL/ES [7]): > 100 µM
EC50 (Enterobacter cloacae): > 100 µM
EC50 (Klebsiella pneumoniae): > 100 µM

O=C(Nc1ccccc1)c1cccc(Br)c1
IC50 (E. coli GroEL/ES [1]): > 100 µM
IC50 [2]: > 63 µM
CC50 [3]: > 100 µM
IC50 [4]: > 100 µM
CC50 (HEK293): > 100 µM
EC50 (Pseudomonas aeruginosa): > 100 µM
EC50 (Enterococcus faecium): > 100 µM
IC50 (HSP60/HSP10): > 100 µM
EC50 (Staphylococcus aureus [5]): > 100 µM
EC50 (Staphylococcus aureus [6]): > 100 µM
EC50 (Acinetobacter baumannii): > 100 µM
IC50 (E. coli GroEL/ES [7]): > 100 µM
EC50 (Enterobacter cloacae): > 100 µM
EC50 (Klebsiella pneumoniae): > 100 µM
